The list is not random: actives were taken first. Their share in the collection is about 8.4%.
PostGolgi yeast – growth inhibition of a yeast mutant, post-Golgi transport screen; 98,000 tested, 0.9% active; post-Golgi transport phenotypic cell assay; inhibition, % at 10 µM;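 also: yeast cells grown in 1536-well plates; yeast grown about 18 h at 30C before absorbance read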
PostGolgi ctrl – inhibits growth of the yeast control strain. efflux-deficient yeast background strain, growth absorbance A615, 16 h. inhibition, % at 10 µM. 98,000 tested, 5% active. AID 738
Ecoli WT expand – blocks growth of wild type E. coli BW25113; growth inhibition, % at 100 µM; AID 710; OD600 absorbance; 98,000 tested, 0.15% active;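 active = growth inhibition above about 50% at one test dose, limit read from the data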;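 also: growth measured after 20 h incubation at 37 °C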
Ecoli tolC – E. coli tolC mutant growth inhibition; E. coli BW25113 tolC mutant growth, OD615; 65,000 tested, 2.2% active; growth inhibition, % at 10 µM (by protocol); AID 573;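 active = growth inhibition at or above a cutoff equal to the mean over every tested compound plus 3 SD, cut at about 60% in these data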;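 also: growth measured after 20 h incubation at 37 °C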
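signal = optical density read at 615 nm | test system = E. coli ΔtolC::kan strain BW25113 | timing = 20 h compound exposure of bacteria at 37 °C | buffer or medium = LB medium plus 50 µg/mL kanamycin | compound dosing = 10 µM final, single dose | evaluation = % inhibition of E. coli growth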
Cav3 T inh – inhibitors of human Cav3.2 T-type calcium channel. O95180. Cav3.2-expressing cells, Fluo-4 calcium fluorescence FDSS; active compounds read low. B-score at 10 µM. 100,000 tested, 4% active;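 active = single-dose well whose peak fluorescence ratio is a statistical outlier from its plate by either plate-standardised score or position-corrected B-score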
A number is an active result. Rule as the data show it, unless noted: active = inhibition above about 30%; inactive = the rest.

Results for O=C(c1ccccc1)c1c[nH]cc1-c1ccccc1 ?
Cav3 T inh: inactive

What do the screens show for `CCCn1c(CCC(=O)Nc2ccccc2Cc2ccccc2)nc2cc(S(=O)(=O)N3CCOCC3)ccc21`?
PostGolgi yeast: inactive; PostGolgi ctrl: inactive; Ecoli WT expand: inactive; Cav3 T inh: -9.6

Results for Oc1cccc(Nc2nc(NCC3CCCO3)c3ccccc3n2)c1 (configuration not stated) ?
PostGolgi yeast: inactive; PostGolgi ctrl: inactive; Ecoli WT expand: inactive; Ecoli tolC: 94; Cav3 T inh: inactive

How did CC1CN(C2CCN(S(=O)(=O)c3ccccc3)CC2)CC(C)O1 (configuration not stated) do in these assays?
Ecoli tolC: inactive; Cav3 T inh: inactive

Results for CC(C)(C)NC(=O)COC(=O)c1cncc(Br)c1 ?
PostGolgi yeast: inactive; PostGolgi ctrl: inactive; Ecoli WT expand: inactive; Cav3 T inh: inactive

How did O=c1c2ccccc2nc(-c2ccccc2)n1Cc1ccco1 do in these assays?
PostGolgi yeast: inactive; PostGolgi ctrl: inactive; Ecoli WT expand: inactive; Ecoli tolC: inactive; Cav3 T inh: inactive

Results for CCOC(=O)N1CCN(C(=O)CSCC(=O)Nc2nc(-c3cccs3)cs2)CC1 ?
Ecoli tolC: inactive; Cav3 T inh: inactive

Results for CC1CCCCN1C(=O)CSCC(=O)Nc1nc(-c2cccs2)cs1 (configuration not stated) ?
PostGolgi yeast: inactive; PostGolgi ctrl: 73.1; Ecoli WT expand: inactive; Ecoli tolC: inactive; Cav3 T inh: -4.93

How did O=C(NCCCN1CCOCC1)c1onc(CSc2ccncc2)c1C(=O)NCCCN1CCOCC1 do in these assays?
Cav3 T inh: inactive

How did Cc1ccc(CCNC(=O)CS(=O)Cc2nc(-c3cccc(C)c3)oc2C)cc1 (configuration not stated) do in these assays?
PostGolgi yeast: inactive; PostGolgi ctrl: inactive; Ecoli WT expand: inactive; Ecoli tolC: inactive; Cav3 T inh: -5.2

Results for CCCN1C(=O)/C(=C/c2c(NCCCOC(C)C)nc3c(C)cccn3c2=O)SC1=S ?
PostGolgi yeast: inactive; PostGolgi ctrl: inactive; Ecoli WT expand: inactive; Cav3 T inh: inactive

Results for CCOC(=O)c1ccccc1NC1c2ccccc2C(=O)N1c1ccc(C)cn1 (configuration not stated) ?
PostGolgi yeast: inactive; PostGolgi ctrl: 48; Ecoli WT expand: inactive; Ecoli tolC: inactive; Cav3 T inh: inactive

What do the screens show for `CC1CN(C2CCN(S(=O)(=O)c3ccc(F)cc3)CC2)CC(C)O1` (configuration not stated)?
PostGolgi yeast: 48; PostGolgi ctrl: 30; Ecoli WT expand: inactive; Cav3 T inh: inactive

How did N=c1c2c(-c3ccccc3)c(-c3ccccc3)n(Cc3ccccc3)c2ncn1CCO do in these assays?
PostGolgi yeast: inactive; PostGolgi ctrl: inactive; Ecoli WT expand: inactive; Cav3 T inh: -5.23

Results for C1CCC2(CC1)OCC1(CO2)COC2(CCCCC2)OC1 ?
PostGolgi yeast: inactive; PostGolgi ctrl: inactive; Ecoli WT expand: inactive; Ecoli tolC: inactive; Cav3 T inh: inactive

Results for COC(=O)[C@@]1(Cc2ccc(F)cc2)[C@H]2c3cc(C(=O)N4CCCC4)n(CCc4ccccn4)c3C[C@H]2CN1C(=O)c1ccccc1 ?
Cav3 T inh: inactive

What do the screens show for `Cc1noc(C)c1S(=O)(=O)N(CC(=O)N1CCCC1)c1ccc(C(C)C)cc1`?
PostGolgi yeast: inactive; PostGolgi ctrl: inactive; Ecoli WT expand: inactive; Ecoli tolC: inactive; Cav3 T inh: inactive

How did CCOC(=O)c1cnc(SCC(=O)Nc2sc(C)c(C)c2C#N)nc1N do in these assays?
PostGolgi yeast: inactive; PostGolgi ctrl: inactive; Ecoli WT expand: inactive; Ecoli tolC: inactive; Cav3 T inh: inactive

How did O=C1OC(NC(=O)c2ccccc2)C(n2cc(CO)nn2)=C1Cl (configuration not stated) do in these assays?
PostGolgi yeast: inactive; PostGolgi ctrl: inactive; Ecoli WT expand: inactive; Ecoli tolC: inactive; Cav3 T inh: inactive

Results for O=C(NCc1ccc(C(F)(F)F)cc1)C12CN(Cc3ccccc3)CC1C(c1cccc([N+](=O)[O-])c1)=NO2 (configuration not stated) ?
PostGolgi yeast: inactive; PostGolgi ctrl: inactive; Ecoli WT expand: inactive; Cav3 T inh: -3.2

What do the screens show for `CCCc1cc(=O)oc2cc(C)cc(O)c12`?
PostGolgi yeast: inactive; PostGolgi ctrl: inactive; Ecoli WT expand: inactive; Cav3 T inh: inactive

Results for Cn1cc(Br)c(C(=O)N2CCN(c3cccc(Cl)c3)CC2)n1 ?
Cav3 T inh: inactive

What do the screens show for `CC(/C=C/c1cccs1)=C\C(=O)O`?
PostGolgi yeast: inactive; PostGolgi ctrl: 32; Ecoli WT expand: inactive; Cav3 T inh: inactive

Results for COc1ccc(OC)c(NC(=S)NCCC(c2ccccc2)c2ccccc2)c1 ?
Cav3 T inh: -7.8

What do the screens show for `O=C(Cn1cnc2c(oc3ccccc32)c1=O)NCCc1ccccc1`?
Ecoli tolC: inactive; Cav3 T inh: inactive

How did Cc1cccc(NS(=O)(=O)c2ccc(Br)s2)n1 do in these assays?
PostGolgi yeast: inactive; PostGolgi ctrl: inactive; Ecoli WT expand: inactive; Cav3 T inh: inactive

Results for Cc1cc(C(=O)OCc2nnc(-c3ccccc3)o2)c(C)n1-c1ccccc1 ?
PostGolgi yeast: inactive; PostGolgi ctrl: inactive; Ecoli WT expand: inactive; Ecoli tolC: 63; Cav3 T inh: inactive

How did Cc1ccc2cc(C)c(SCC#N)nc2c1 do in these assays?
PostGolgi yeast: 31; PostGolgi ctrl: inactive; Ecoli WT expand: inactive; Ecoli tolC: inactive; Cav3 T inh: inactive

Results for CN1CCN(CC(=O)Nc2c(C(=O)C3CC3)oc3ccccc23)CC1 ?
PostGolgi yeast: inactive; PostGolgi ctrl: inactive; Ecoli WT expand: inactive; Ecoli tolC: inactive; Cav3 T inh: inactive

How did c1cncc(-c2nc(N3CCCCCC3)c3ccccc3n2)c1 do in these assays?
PostGolgi yeast: inactive; PostGolgi ctrl: 66; Ecoli WT expand: inactive; Ecoli tolC: 95

How did CCOc1ccc(S(=O)(=O)N2CCCC2)cc1 do in these assays?
PostGolgi yeast: inactive; PostGolgi ctrl: inactive; Ecoli WT expand: inactive; Cav3 T inh: inactive

What do the screens show for `CCOC(=O)c1c(C)nc2c(c1-c1ccccc1)C(=O)c1ccccc1-2`?
PostGolgi yeast: inactive; PostGolgi ctrl: 35; Ecoli WT expand: inactive; Cav3 T inh: inactive

How did COC(=O)CSc1nc2cc(C)ccc2cc1C#N do in these assays?
PostGolgi yeast: inactive; PostGolgi ctrl: inactive; Ecoli WT expand: inactive; Ecoli tolC: inactive; Cav3 T inh: inactive

What do the screens show for `COc1ccc2nc(N3CCCC3)c(C#N)cc2c1`?
PostGolgi yeast: inactive; PostGolgi ctrl: inactive; Ecoli WT expand: inactive; Ecoli tolC: inactive; Cav3 T inh: -3.6

What do the screens show for `CN1CCN(CC(=O)N(Cc2c(C#N)c3ccccc3n2C)c2ccccc2)CC1`?
PostGolgi yeast: inactive; PostGolgi ctrl: 34; Ecoli WT expand: inactive; Ecoli tolC: inactive; Cav3 T inh: inactive

Results for CC(NC(=S)NCCc1ccccc1)C(c1cccs1)N1CCN(Cc2ccccc2)CC1 (configuration not stated) ?
Cav3 T inh: -4.6
